The values that follow come from ChEMBL document CHEMBL1123370, “Design and synthesis of conformationally constrained somatostatin analogues with high potency and specificity for mu opioid receptors” (J Med Chem, 1986).

A value given as a limit tells only on which side of the number the result lay.

The target in experiment [1] is Opioid receptors; mu & delta (Rattus norvegicus) (UniProt P33533+P33535). The experiment in a line: Ratio of receptor binding inhibitory concentrations against mu and delta opioid receptors from rat brain as IC50 (vs [3H]-DPDPE) / IC50 (vs [3H]naloxone). In outline: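 The ratio is IC50 against [3H]DPDPE (rat brain membranes, 180 min, 25 °C) divided by IC50 against 1 nM [3H]naloxone (120 min, 25 °C). Both assays used Tris-HCl pH 7.4 buffer with MgCl2, BSA and bacitracin, and filtration on PEI-treated GF/B filters.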
Opioid receptors; mu & delta (Rattus norvegicus), sequence (P33533 whole entry, looked up): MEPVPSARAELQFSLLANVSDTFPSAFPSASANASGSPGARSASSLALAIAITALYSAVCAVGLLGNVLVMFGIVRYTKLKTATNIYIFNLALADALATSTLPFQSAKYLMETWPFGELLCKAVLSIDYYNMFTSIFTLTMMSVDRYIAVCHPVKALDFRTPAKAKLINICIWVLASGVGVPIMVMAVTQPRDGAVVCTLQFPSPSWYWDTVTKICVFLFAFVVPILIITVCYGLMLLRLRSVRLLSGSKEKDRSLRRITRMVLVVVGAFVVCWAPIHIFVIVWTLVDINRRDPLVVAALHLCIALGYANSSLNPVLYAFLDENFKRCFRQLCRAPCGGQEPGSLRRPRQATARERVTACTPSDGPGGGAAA
Opioid receptors; mu & delta (Rattus norvegicus), sequence (P33535 whole entry, looked up): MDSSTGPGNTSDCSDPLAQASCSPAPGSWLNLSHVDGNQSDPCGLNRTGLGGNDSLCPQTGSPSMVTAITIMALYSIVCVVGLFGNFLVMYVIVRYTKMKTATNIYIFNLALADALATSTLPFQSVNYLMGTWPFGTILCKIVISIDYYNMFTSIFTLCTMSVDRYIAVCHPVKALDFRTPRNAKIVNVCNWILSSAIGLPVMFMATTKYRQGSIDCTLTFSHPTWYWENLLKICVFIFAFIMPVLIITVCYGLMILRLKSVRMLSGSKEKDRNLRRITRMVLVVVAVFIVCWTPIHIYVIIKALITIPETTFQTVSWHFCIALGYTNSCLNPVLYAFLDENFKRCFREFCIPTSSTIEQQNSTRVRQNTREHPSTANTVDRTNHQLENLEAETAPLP

Experiment [2] in a line: Ratio of receptor binding inhibitory concentrations against somatostatin receptors and mu opioid receptors from rat brain […] / IC50(vs [3H]naloxone).
Experiment [3] has as its target Delta-type opioid receptor (Rattus norvegicus, UniProt P33533). The experiment in a line: Inhibition of [3H]-DPDPE binding to Opioid receptor delta 1 of rat brain membranes. Type of experiment: cell membranes, Membrane. In outline:
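Rat brain membranes were prepared as a sucrose homogenate, spun at 1000g, and washed twice in 50 mM Tris-HCl pH 7.4 with 5 mM MgCl2, BSA 2 mg/mL and bacitracin 20 µg/mL. They were incubated with [3H]DPDPE and at least 10 freshly prepared peptide concentrations for 180 min at 25 °C. Bound ligand was separated by rapid filtration on PEI-pretreated GF/B filters.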

The species named for another experiment is Rattus norvegicus. The experiment in a line: Compound was evaluated for the inhibition of binding of [125I]CGP23996 to rat brain membranes. Details: species or system Membrane. In outline: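 Whole brains from adult Sprague-Dawley rats (150–200 g) were homogenized 10% w/v in 0.32 M sucrose, spun at 1000g for 10 min, and resuspended in 50 mM Tris-HCl pH 7.4 with 5 mM MgCl2, BSA 2 mg/mL and bacitracin 20 µg/mL (done twice). Membranes were incubated with 0.2 nM [125I]CGP23,996 and ≥10 analogue concentrations for 120 min at 25 °C. Filtration was through 0.1% PEI-treated GF/B filters.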

The target of a further experiment is Mu-type opioid receptor (Rattus norvegicus, UniProt P33535). Nature of the experiment: Inhibition of binding of [3H]-naloxone to Opioid receptor mu 1 of rat brain membranes. The experiment is classed as cell membranes, Membrane. In outline:
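The [3H]naloxone (1 nM) displacement used washed Sprague-Dawley rat brain membranes in 50 mM Tris-HCl pH 7.4 containing MgCl2 5 mM, BSA and bacitracin. Incubation ran 120 min at 25 °C across ≥10 analogue concentrations. Binding was terminated by filtration through GF/B filters soaked in 0.1% polyethylenimine. IC50 is mean ± SD of at least three duplicate runs.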

Mu-type opioid receptor, sequence (P33535 whole entry): as the sequence (P33535 whole entry, looked up) above
Delta-type opioid receptor, sequence (P33533 whole entry): as the sequence (P33533 whole entry, looked up) above

With `C[C@@H](O)[C@H](NC(=O)[C@H]1CSSC(C)(C)[C@H](NC(=O)[C@H](N)c2ccccc2)C(=O)N[C@@H](Cc2ccccc2)C(=O)N[C@H](Cc2c[nH]c3ccccc23)C(=O)N[C@@H](CCCCN)C(=O)N[C@H]([C@@H](C)O)C(=O)N1)C(=O)O`, the Ratio in experiment [1] was found to be 15; in experiment [2] it was 0.45.

For the compound `C[C@@H](O)[C@H](NC(=O)[C@H]1NC(=O)[C@H]([C@@H](C)O)NC(=O)[C@H](CCCN)NC(=O)[C@@H](Cc2c[nH]c3ccccc23)NC(=O)[C@H](Cc2ccc(O)cc2)NC(=O)[C@@H](NC(=O)[C@H](N)Cc2ccccc2)CSSC1(C)C)C(N)=O`, the IC50 (as a rule, the concentration that inhibits the measured activity by half) worked out at 13.5 µM in experiment [3] and 24.3 µM in the experiment filed under Rattus norvegicus.

On to `C[C@H](N)C(=O)NCC(=O)N[C@H]1CSSC[C@@H](C(=O)O)NC(=O)[C@H](CO)NC(=O)[C@H]([C@@H](C)O)NC(=O)[C@H](Cc2ccccc2)NC(=O)[C@H]([C@@H](C)O)NC(=O)[C@H](CCCCN)NC(=O)[C@H](Cc2c[nH]c3ccccc23)NC(=O)[C@H](Cc2ccccc2)NC(=O)[C@H](Cc2ccccc2)NC(=O)[C@H](CC(N)=O)NC(=O)[C@H](CCCCN)NC1=O`, for which the Ratio in experiment [2] was 0.0003.

Take `C[C@@H](O)[C@H](NC(=O)[C@@H]1CSSC(C)(C)[C@H](NC(=O)[C@H](N)c2ccccc2)C(=O)N[C@@H](Cc2ccccc2)C(=O)N[C@H](Cc2c[nH]c3ccccc23)C(=O)N[C@@H](CCCCN)C(=O)N[C@@H]([C@@H](C)O)C(=O)N1)C(=O)O`: the values for the concentration for half-maximal inhibition (IC50) (in experiment [3]; on Mu-type opioid receptor; in the experiment filed under Rattus norvegicus) were 32 µM, 2100 nM and 0.947 µM, respectively.

Take `C[C@@H](O)[C@H](NC(=O)[C@H]1NC(=O)[C@H]([C@@H](C)O)NC(=O)[C@H](CCCN=C(N)N)NC(=O)[C@@H](Cc2c[nH]c3ccccc23)NC(=O)[C@H](Cc2ccc(O)cc2)NC(=O)[C@@H](NC(=O)[C@H](N)Cc2ccccc2)CSSC1(C)C)C(N)=O`: the values for the IC50 (in experiment [3]; at Mu-type opioid receptor; in the experiment filed under Rattus norvegicus) were 4.5 µM, 3.5 nM and 14.3 µM, respectively.

With `C[C@@H](O)[C@H](NC(=O)[C@H]1NC(=O)CNC(=O)[C@H](CCCCN)NC(=O)[C@@H](Cc2c[nH]c3ccccc23)NC(=O)[C@H](Cc2ccc(O)cc2)NC(=O)[C@@H](NC(=O)[C@H](N)Cc2ccccc2)CSSC1(C)C)C(N)=O`, the IC50 came out at 58 µM in experiment [3], 539 nM at Mu-type opioid receptor and 13.3 µM in the experiment listed under Rattus norvegicus.

Take `C[C@@H](O)[C@H](NC(=O)[C@H]1NC(=O)[C@H]([C@@H](C)O)NC(=O)[C@H](CCCCN)NC(=O)[C@H](Cc2c[nH]c3ccccc23)NC(=O)[C@H](Cc2ccc(O)cc2)NC(=O)[C@@H](NC(=O)[C@H](N)Cc2ccccc2)CSSC1(C)C)C(N)=O`: the IC50 is over 70 µM in experiment [3], 1350 nM at Mu-type opioid receptor and 0.74 µM in the experiment listed under Rattus norvegicus.

As to `C[C@@H](O)[C@H](NC(=O)[C@H]1CSSC[C@H](NC(=O)[C@H](N)Cc2ccc(O)cc2)C(=O)N[C@@H](Cc2ccc(O)cc2)C(=O)N[C@H](Cc2c[nH]c3ccccc23)C(=O)N[C@@H](CCCCN)C(=O)N[C@H]([C@@H](C)O)C(=O)N1)C(=O)O`, the Ratio is 3 in experiment [1] and 2 in experiment [2].

On to `C[C@@H](O)[C@H](NC(=O)[C@@H]1NC(=O)[C@@H]([C@@H](C)O)NC(=O)[C@H](CCCCN)NC(=O)[C@@H](Cc2c[nH]c3ccccc23)NC(=O)[C@H](Cc2ccc(O)cc2)NC(=O)[C@@H](NC(=O)[C@H](N)c2ccccc2)CSSC1(C)C)C(N)=O`, for which the Ratio turned out to be 8 in experiment [1] and 6.6 in experiment [2].

For `CC(C)[C@H]1NC(=O)[C@H](CCCCN)NC(=O)[C@@H]([C@@H](C)O)NC(=O)[C@H](Cc2ccc(O)cc2)NC(=O)[C@@H](NC(=O)[C@H](N)Cc2ccccc2)CSSC(C)(C)[C@H](C(=O)N[C@H](C(N)=O)[C@@H](C)O)NC1=O`, the Ratio in experiment [1] came out at 360.

As to `C[C@@H](O)[C@H](NC(=O)[C@@H]1CSSC[C@H](NC(=O)[C@H](N)Cc2ccc(O)cc2)C(=O)N[C@@H](Cc2ccc(O)cc2)C(=O)N[C@H](Cc2c[nH]c3ccccc23)C(=O)N[C@@H](CCCCN)C(=O)N[C@@H]([C@@H](C)O)C(=O)N1)C(=O)O`, the values for the IC50 (in experiment [3]; at Mu-type opioid receptor; in the experiment filed under Rattus norvegicus) were 27.5 µM, 9100 nM and 18.5 µM, respectively.

Turning to `CCCC[C@@H]1NC(=O)[C@@H](Cc2c[nH]c3ccccc23)NC(=O)[C@H](Cc2ccc(O)cc2)NC(=O)[C@@H](NC(=O)[C@H](N)Cc2ccccc2)CSSC(C)(C)[C@H](C(=O)N[C@H](C(N)=O)[C@@H](C)O)NC(=O)[C@@H]([C@@H](C)O)NC1=O`, the Ratio in experiment [1] came out at 580.

Consider `C[C@@H](O)[C@H](NC(=O)[C@@H]1NC(=O)[C@@H]([C@@H](C)O)NC(=O)[C@H](CCCN=C(N)N)NC(=O)[C@@H](Cc2c[nH]c3ccccc23)NC(=O)[C@H](Cc2ccc(O)cc2)NC(=O)[C@@H](NC(=O)[C@H](N)Cc2ccccc2)CSSC1(C)C)C(N)=O`, for which the Ratio in experiment [1] turned out to be 1300; in experiment [2], 4090.

Take `C[C@@H](O)[C@H](NC(=O)[C@@H]1NC(=O)[C@@H]([C@@H](C)O)NC(=O)[C@H](CCCCN)NC(=O)[C@@H](Cc2c[nH]c3ccccc23)NC(=O)[C@H](Cc2ccc(O)cc2)NC(=O)[C@@H](NC(=O)[C@H](N)Cc2ccccc2)CSSC1(C)C)C(N)=O`: the Ratio in experiment [1] worked out at 2250; in experiment [2], 187.

Consider `CCCC[C@@H]1NC(=O)[C@@H](Cc2c[nH]c3ccccc23)NC(=O)[C@H](Cc2ccc(O)cc2)NC(=O)[C@@H](NC(=O)[C@H](N)Cc2ccccc2)CSSC(C)(C)[C@@H](C(=O)N[C@H](C(N)=O)[C@@H](C)O)NC(=O)[C@H]([C@@H](C)O)NC1=O`, for which the IC50 is 5.6 µM in experiment [3] and 9.6 nM on Mu-type opioid receptor.

As for `C[C@@H](O)[C@H](NC(=O)[C@H]1NC(=O)[C@H]([C@@H](C)O)NC(=O)[C@H](CCCCN)NC(=O)[C@@H](Cc2c[nH]c3ccccc23)NC(=O)[C@H](Cc2ccc(O)cc2)NC(=O)[C@@H](NC(=O)[C@H](N)c2ccccc2)CSSC1(C)C)C(N)=O`, the IC50 turned out to be 2.8 µM in experiment [3], 350 nM at Mu-type opioid receptor and 2.3 µM in the experiment filed under Rattus norvegicus.

With `C[C@@H](O)[C@H](NC(=O)[C@@H]1NC(=O)CNC(=O)[C@H](CCCCN)NC(=O)[C@@H](Cc2c[nH]c3ccccc23)NC(=O)[C@H](Cc2ccc(O)cc2)NC(=O)[C@@H](NC(=O)[C@H](N)Cc2ccccc2)CSSC1(C)C)C(N)=O`, the values for the Ratio in experiment [1] and in experiment [2] were 110 and 25, respectively.

`C[C@@H](O)[C@H](NC(=O)[C@@H]1NC(=O)[C@@H]([C@@H](C)O)NC(=O)[C@H](CCCCN)NC(=O)[C@H](Cc2c[nH]c3ccccc23)NC(=O)[C@H](Cc2ccc(O)cc2)NC(=O)[C@@H](NC(=O)[C@H](N)Cc2ccccc2)CSSC1(C)C)C(N)=O`: the Ratio in experiment [1] is over 52; in experiment [2], 0.55.

For the compound `C[C@@H](O)[C@H](NC(=O)[C@H]1NC(=O)[C@H]([C@@H](C)O)NC(=O)[C@H](CCCCN)NC(=O)[C@@H](Cc2c[nH]c3ccccc23)NC(=O)[C@H](Cc2ccc(O)cc2)NC(=O)[C@@H](NC(=O)[C@H](N)Cc2ccccc2)CSSC1(C)C)C(N)=O`, the values for the IC50 (in experiment [3]; at Mu-type opioid receptor; in the experiment listed under Rattus norvegicus) were 8.4 µM, 3.7 nM and 0.69 µM, respectively.

In the case of `CC(C)[C@@H]1NC(=O)[C@H](CCCCN)NC(=O)[C@@H](Cc2c[nH]c3ccccc23)NC(=O)[C@H](Cc2ccc(O)cc2)NC(=O)[C@@H](NC(=O)[C@H](N)Cc2ccccc2)CSSC(C)(C)[C@@H](C(=O)NC(C(N)=O)[C@@H](C)O)NC1=O` (stereo in doubt), the IC50 in experiment [3] was found to be 2 µM; at Mu-type opioid receptor, 5.5 nM.
